HGIII-sPLA2 inh – human group III sPLA2 inhibitors, primary screen, biochemical, QFRET, BODIPY PC-A2 liposome substrate; AID 743126, 2013; QFRET BODIPY PC-A2 liposome hydrolysis, fluorescence; inhibition, % at 12.2 µM; hit rate 0.56% among 370,000;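 active = inhibition above mean plus 3 SD of compounds lying within the high and low control bounds, cut at about 19% in these data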
ASAP1 GAP inh – inhibitors of human ASAP1 ArfGAP activity, primary screen, biochemical, fluorescence polarization. ASAP1-stimulated ARF1 GTP hydrolysis, GDP FP detection. inhibition, % at 16.5 µM. hit rate 0.19% among 360,000; in the data active = inhibition above about 25%
ARFGAP1 inhibitor – inhibitors of rat ARFGAP1 GAP activity, primary screen, biochemical, fluorescence polarization, GDP tracer. Arfgap1-stimulated ARF1 GTP hydrolysis, GDP FP detection. inhibition, % at 16.5 µM. hit rate 0.26% among 360,000. AID 651572, 2012;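 active = inhibition above a per-plate limit, mean inhibition of low control wells plus 3 SD, cut at about 25% in these data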
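Replicates: Single well per compound | Assay system: Truncated rat Arfgap1 GAP domain | Control set: No-Arfgap1 wells (100%) versus DMSO full-reaction wells (0%) | Times: Enzyme reaction 120 min at 25 °C after 20 min preincubation | Reagent: Human ARF1(Δ1-17)-GTP substrate | Measured by: Tracer-displacement fluorescence polarization with EDTA stop, 620/688 nm | Measure: Percent inhibition of Arfgap1-stimulated GTP hydrolysis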
PLCg1 inh – PLC-gamma1 enzyme inhibitors, primary screen, biochemical, fluorescence, purified enzyme. 1-phosphatidylinositol 4,5-bisphosphate phosphodiesterase gamma-1 (Homo sapiens), P19174. fluorogenic substrate. inhibition, % at 12.2 µM. hit rate 0.84% among 370,000
Target sequence (P19174 whole entry, looked up): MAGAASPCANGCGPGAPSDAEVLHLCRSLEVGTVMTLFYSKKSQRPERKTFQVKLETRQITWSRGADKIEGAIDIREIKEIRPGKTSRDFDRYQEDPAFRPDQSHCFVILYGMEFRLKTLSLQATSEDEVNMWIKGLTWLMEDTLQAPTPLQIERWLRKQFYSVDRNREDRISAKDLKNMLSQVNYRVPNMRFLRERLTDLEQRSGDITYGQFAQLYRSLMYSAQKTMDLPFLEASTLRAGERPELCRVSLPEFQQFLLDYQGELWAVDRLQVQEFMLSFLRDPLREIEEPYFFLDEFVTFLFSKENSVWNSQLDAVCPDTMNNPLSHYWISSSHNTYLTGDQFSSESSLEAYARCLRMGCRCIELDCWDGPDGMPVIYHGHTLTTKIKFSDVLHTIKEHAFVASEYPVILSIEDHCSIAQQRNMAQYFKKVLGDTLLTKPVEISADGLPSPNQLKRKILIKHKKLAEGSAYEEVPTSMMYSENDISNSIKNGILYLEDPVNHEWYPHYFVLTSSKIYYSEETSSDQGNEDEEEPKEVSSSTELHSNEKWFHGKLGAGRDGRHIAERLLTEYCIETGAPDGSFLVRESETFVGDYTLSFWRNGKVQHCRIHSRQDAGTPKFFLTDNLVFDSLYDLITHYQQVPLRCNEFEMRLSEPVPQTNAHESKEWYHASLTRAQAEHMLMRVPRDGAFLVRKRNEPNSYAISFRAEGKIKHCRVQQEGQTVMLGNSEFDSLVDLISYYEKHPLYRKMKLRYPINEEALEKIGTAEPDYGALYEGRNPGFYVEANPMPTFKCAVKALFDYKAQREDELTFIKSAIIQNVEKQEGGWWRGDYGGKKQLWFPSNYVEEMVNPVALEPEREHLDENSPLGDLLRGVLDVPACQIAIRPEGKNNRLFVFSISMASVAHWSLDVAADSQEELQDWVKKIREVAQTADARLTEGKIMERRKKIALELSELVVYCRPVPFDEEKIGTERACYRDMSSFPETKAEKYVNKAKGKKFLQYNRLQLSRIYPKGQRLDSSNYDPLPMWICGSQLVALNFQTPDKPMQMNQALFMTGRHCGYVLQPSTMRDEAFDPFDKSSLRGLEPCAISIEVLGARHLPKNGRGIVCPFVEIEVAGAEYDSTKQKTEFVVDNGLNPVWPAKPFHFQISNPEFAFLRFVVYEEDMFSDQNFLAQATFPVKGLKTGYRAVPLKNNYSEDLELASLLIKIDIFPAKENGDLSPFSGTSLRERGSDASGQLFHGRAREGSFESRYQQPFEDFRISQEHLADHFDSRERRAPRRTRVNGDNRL
PLC-beta3 inh – human PLC-beta3 inhibitors, primary screen, biochemical, fluorescence; inhibition, % at 12.2 µM; Purified PLC-beta3, fluorogenic substrate; hit rate 0.18% among 370,000; 1-phosphatidylinositol 4,5-bisphosphate phosphodiesterase beta-3 (Homo sapiens), Q01970; in the data active = inhibition above about 11%
PLCgamma1 ctr – PLC-gamma1 enzyme inhibitors, counter-screen for PLC-beta3 inhibitor project, biochemical, fluorescence; inhibition, % at 12.3 µM; AID 743258, 2014; purified PLC-gamma1, fluorogenic substrate; hit rate 3.1% among 3,300; shares compounds with PLCg1 inh
PLCbeta3 conf – PLC-beta3 inhibitor confirmation, biochemical, fluorescence, purified enzyme | AID 743261, 2014 | inhibition, % at 12.3 µM | fluorogenic substrate fluorescence | shares compounds with PLCg1 inh | hit rate 1% among 3,300; in the data active = inhibition above about 11%
Numbers stand for hits; i = inactive; nt = not tested or not shown. Hits are enriched below; roughly 1.9% of the tested compounds scored in any of these assays. Rule as the data show it, unless noted: active = inhibition above about 9.5%; inactive = the rest.

SMILES	HGIII-sPLA2 inh	ASAP1 GAP inh	ARFGAP1 inhibitor	PLCg1 inh	PLC-beta3 inh	PLCgamma1 ctr	PLCbeta3 conf
COC(=O)[C@]12C[C@H](CC(=O)NCc3ccc(C)o3)C(=O)N(CCc3ccc(OC)c(OC)c3)C1=C[C@H](C(C)C)O[C@@H]2C1CC1	i	nt	nt	i	i	nt	nt
CCC(=O)Nc1c2c(nn1-c1ccc(OC)cc1)CSC2	i	i	i	i	i	nt	nt
COC(=O)c1scc(C)c1-n1ccc(C(=O)C(=O)N(C)C)c1	i	i	i	i	13	i	i
O=C(CCCN1C(=O)c2ccccc2C1=O)Nc1nccs1	i	i	i	14.0	i	i	i
Cc1ccc(S(=O)(=O)N(C)CCCC(=O)N2CCN(C=O)CC2)cc1	i	i	i	10	11	i	i
O=C(Cc1ccccc1Cl)NCCN1C(=O)C2C3C=CC(C3)C2C1=O (stereo not given)	i	nt	nt	9.9	i	i	i
COC(=O)[C@]12C[C@H](CC(=O)N3CCC(c4ccccc4)CC3)C(=O)N(Cc3ccc(Cl)cc3Cl)C1=C[C@H](COCc1ccccc1)O[C@@H]2C	i	nt	nt	i	i	nt	nt
Cc1ccc(-n2ncc3c(N4CCC(C(N)=O)CC4)ncnc32)c(C)c1	i	i	i	14.7	i	i	i
C=CCOCCN(C)C1=NS(=O)(=O)c2cc([N+](=O)[O-])ccc21	i	i	i	i	i	nt	nt
Cc1cc2oc(C(=O)Nc3nonc3C)c(C)c2cc1Cl	i	i	i	13	i	i	i
COc1cccc(C(=O)NNC(=O)CCC(=O)O)c1	i	i	i	9.9	i	i	i
COC(=O)C1CN(CCc2ccccc2)CCS(=O)(=O)N1Cc1ccc(C(F)(F)F)cc1 (stereo not given)	i	nt	nt	i	i	nt	nt
CC(C)NC(=O)Cn1c(SCC(=O)N2CCCCCC2)nc2ccccc21	i	i	i	i	i	nt	nt
CCCCc1c(-c2ccccc2OC)ncn1Cc1cccc(F)c1F	i	i	i	i	i	nt	nt
O=C(CN1C(=O)NC(c2ccccc2)(c2ccccc2)C1=O)N1CCCCC1	i	i	i	i	i	nt	nt
O=C(OCC(=O)c1c[nH]c2ccccc12)c1ccco1	i	i	i	i	10.8	i	i
CC1=C[C@]2(C[N+](Cc3ccccc3)=C(N)N2)n2c(=O)n(-c3ccccc3)c(=O)n2C1	i	nt	nt	i	i	nt	nt
CC(NC(=O)C(c1ccccc1)c1ccccc1)c1ccccc1 (stereo not given)	i	i	i	16.4	i	i	i
COc1ccc(C(=O)Oc2cc3c4c(c2)C(C)=CC(C)(C)N4C(=O)C3=O)cc1OC	i	i	i	i	i	nt	nt
CC(C)(C)Nc1scc(-c2ccccc2)[n+]1-c1ccccc1	i	i	i	9.7	i	i	i
CCCn1c(N)c(N(CCOC)C(=O)c2ccc([N+](=O)[O-])c(C)c2)c(=O)[nH]c1=O	i	i	i	9.6	i	i	i
COc1ccc2c(c1)[C@]1(C(=O)N2C)C2=C(CCCC2=O)Oc2cc(C)oc(=O)c21	i	i	i	i	i	nt	nt
CCc1ccccc1NC(=O)CN1CCN(C(=O)CNC(=O)c2ccc(N3CCCC3=O)cc2)CC1	i	i	i	12.2	i	i	i
O=C(NN=C(c1ccccc1)c1ccccn1)c1ccccc1	i	i	i	9.7	i	i	i
CCNC(=O)OCc1cn(-c2ccccc2)nn1	i	i	i	i	i	nt	nt
SMILES	HGIII-sPLA2 inh	ASAP1 GAP inh	ARFGAP1 inhibitor	PLCg1 inh	PLC-beta3 inh	PLCgamma1 ctr	PLCbeta3 conf
COc1ccc(-n2c(COc3ccccc3)nnc2SCC(=O)Nc2ccccc2-c2ccccc2)cc1	i	nt	nt	i	i	nt	nt
CCCN1CCC(C(=O)NC(c2ccc(Cl)cc2)c2ccsc2)CC1 (stereo not given)	i	i	i	9.7	i	i	i
CCn1c(O)c(N=NC(=O)c2ccc(CSc3nncn3C)cc2)c2ccccc21	i	i	i	11.2	i	i	i
Cc1onc(-c2ccccc2)c1-c1n[nH]c(=S)n1-c1ccc(C(=O)O)cc1	i	i	i	i	i	nt	nt
C/C=C/C=C\C(=O)Nc1cccc(C2=NOC3(C2)C[C@@H](C(N)=O)N(C(=O)c2cc([N+](=O)[O-])cc([N+](=O)[O-])c2)C3)c1 (stereo not given in full)	i	i	i	i	i	nt	nt
Cn1cnnc1Sc1ccc(C(=O)NCCC23CC4CC(CC(C4)C2)C3)cc1[N+](=O)[O-]	i	i	i	9.5	i	i	i
O=C(Nc1ccccc1N1CCOCC1)c1ccc(Cl)c(S(=O)(=O)NCc2ccco2)c1	i	i	i	9.7	i	i	i
CCOC(=O)CSc1nnc(Cn2c(=O)sc3ccccc32)n1-c1ccccc1C	i	i	i	i	10.8	9.5	i
COc1ccc(C(=O)C2(C(=O)NCCO)CC(c3ccccn3)=NO2)cc1 (stereo not given)	i	nt	nt	i	i	nt	nt
Clc1ccc(-c2csc(NCC3CCCO3)n2)cc1 (stereo not given)	i	i	i	i	i	nt	nt
Cc1ccc([N+](=O)[O-])cc1S(=O)(=O)Nc1cccc(S(=O)(=O)NC2=NCCC2)c1	i	i	i	9.6	i	i	i
O=S1(=O)c2c(cccc2N2CCSCC2)Oc2ccccc2CN1Cc1cn(Cc2ccccc2C(F)(F)F)nn1	i	nt	nt	i	i	nt	nt
S=C(NCCCN1CCOCC1)NCCCN1CCOCC1	i	i	i	i	i	nt	nt
NC(=O)C1CNc2ccccc2O1 (stereo not given)	i	i	i	11	i	i	i
COc1ccccc1N1CCN(C(c2cccs2)c2nnnn2C2CCCC2)CC1 (stereo not given)	i	i	i	9.9	i	i	i
COc1ccc(NC(=O)COC(=O)CC23CC4CC(CC(C4)C2)C3)c([N+](=O)[O-])c1	i	i	i	i	i	nt	nt
COc1ccc(S(=O)(=O)N2CCC(C(=O)NCCN3CCOCC3)CC2)cc1	i	i	i	12	i	i	i
CC(=O)c1ccc(NCCCN2CCC(C(O)(c3ccccc3)c3ccccc3)CC2)cc1	i	nt	nt	i	i	nt	nt
CCOC(=O)c1c(NC(=O)CSc2nnc(C)o2)sc(C)c1C	i	i	i	9.7	i	i	i
CC(C)C1S/C(=N/N=C/c2cccs2)NC1=O (stereo not given)	i	i	i	13	i	i	i
O=S(=O)(Nc1ccccc1)N1CCCCC1	i	i	i	11	13	i	i

Screening results from PubChem BioAssay.
